{"data": "Results of several laboratories", "observed": "enzyme activity", "mode": "inhibitor", "MAP3K11": "Mitogen-activated protein kinase kinase kinase 11 (MAP3K11, Homo sapiens, UniProt Q16584)", "MAP3K1": "Mitogen-activated protein kinase kinase kinase 1 (MAP3K1, Homo sapiens, UniProt Q13233)", "HIPK1": "Homeodomain-interacting protein kinase 1 (HIPK1, Homo sapiens, UniProt Q86Z02)"}
{"Structure (SMILES)": "Cc1nn(CC(F)(F)F)cc1Nc1ncc(C2CC2)c(NCc2ccc(S(N)(=O)=O)cc2)n1", "target": "MAP3K11", "test": "radiometric", "conditions": "1 µM", "remaining activity": "89%"}
{"Structure (SMILES)": "FC(F)c1nc2ccccc2n1-c1nc(N2CCOCC2)nc(N2CCOCC2)n1", "target": "MAP3K1", "conditions": "10 µM", "remaining activity": "92%"}
{"Structure (SMILES)": "COc1cc(Nc2cnc(C#N)c(O[C@H](C)CN(C)C)n2)ncc1-c1cnn(C)c1", "target": "MAP3K1", "test": "radiometric", "conditions": "10 µM", "remaining activity": "99%"}
{"Structure (SMILES)": "Cc1cnc(NC2CCOCC2)nc1-n1cnc(C(=O)NC(CN)c2cc(F)cc(Cl)c2)c1 (stereo not drawn)", "target": "Hepatocyte growth factor receptor (MET, Homo sapiens, UniProt P08581, D1228N)", "test": "radiometric", "conditions": "1 µM", "remaining activity": "97%"}
{"Structure (SMILES)": "CC(C)(O)[C@H]1CC[C@H](Nc2ccc3ncc(-c4cccc(C(F)(F)F)c4)n3n2)CC1", "target": "cAMP-dependent protein kinase catalytic subunit gamma (PRKACG, Homo sapiens, UniProt P22612)", "conditions": "1 µM", "remaining activity": "98.6%"}
{"Structure (SMILES)": "NS(=O)(=O)c1ccc(CNc2nc(Nc3cccc(NC(=O)N4CCCC4)c3)ncc2C2CC2)cc1", "target": "MAP3K11", "test": "radiometric", "conditions": "1 µM", "remaining activity": "72%"}
{"Structure (SMILES)": "O=C(O)c1ccc2c(c1)nc(Nc1ccc3ccccc3c1)c1ccncc12", "target": "HIPK1", "test": "radiometric", "conditions": "1 µM", "remaining activity": "13%"}
{"Structure (SMILES)": "O=C(NCCCNc1nc(Nc2cccc(CN3CCOCC3)c2)ncc1C1CC1)C1CCC1", "target": "MAP3K11", "test": "radiometric", "conditions": "1 µM", "remaining activity": "38%"}
{"Structure (SMILES)": "Cc1ccc(C(=O)Nc2ccc(CN3CCN(C)CC3)c(C(F)(F)F)c2)cc1C#Cc1cnc2cccnn12", "target": "Serine/threonine-protein kinase 36 (STK36, Homo sapiens, UniProt Q9NRP7)", "conditions": "23.5 nM", "remaining activity": "100%"}
{"Structure (SMILES)": "O=C(NCCCNc1ccnc(Nc2cccc(NC(=O)N3CCCC3)c2)n1)C1CCC1", "target": "MAP3K11", "test": "radiometric", "conditions": "1 µM", "remaining activity": "86%"}
{"Structure (SMILES)": "COc1cccc(CCNc2nc3cc(C(=O)O)ccc3c3cnccc23)c1", "target": "HIPK1", "test": "radiometric", "conditions": "1 µM", "remaining activity": "16%"}
{"Structure (SMILES)": "CCCOc1ccc(OC)c(F)c1C(=O)c1ccc(C(=O)N[C@@H]2CNC[C@H]2NC(=O)c2ccc3[nH]ncc3c2)cc1", "target": "Mitogen-activated protein kinase 1 (Mapk1, Mus musculus, UniProt P63085)", "conditions": "10 µM", "remaining activity": "100%"}
